Measured values taken from PMC6412122 (Nucleic Acids Research, 2019).

Biological target: T1, HNA polymerase T6G12_I521L (Thermococcus gorgonarius, UniProt P56689, A485L/A681S/D141A/D669Q/E143A/E609K/E664Q/E730G/I521L/I610M/K659Q/K671H/K674R/L704P/Q665P/R668K/T676R/V589A/V93Q)
T1 sequence (P56689 1-773 V93Q/D141A/E143A/A485L/I521L/V589A/E609K/I610M/K659Q/E664Q/Q665P/R668K/D669Q/K671H/K674R/T676R/A681S/L704P/E730G): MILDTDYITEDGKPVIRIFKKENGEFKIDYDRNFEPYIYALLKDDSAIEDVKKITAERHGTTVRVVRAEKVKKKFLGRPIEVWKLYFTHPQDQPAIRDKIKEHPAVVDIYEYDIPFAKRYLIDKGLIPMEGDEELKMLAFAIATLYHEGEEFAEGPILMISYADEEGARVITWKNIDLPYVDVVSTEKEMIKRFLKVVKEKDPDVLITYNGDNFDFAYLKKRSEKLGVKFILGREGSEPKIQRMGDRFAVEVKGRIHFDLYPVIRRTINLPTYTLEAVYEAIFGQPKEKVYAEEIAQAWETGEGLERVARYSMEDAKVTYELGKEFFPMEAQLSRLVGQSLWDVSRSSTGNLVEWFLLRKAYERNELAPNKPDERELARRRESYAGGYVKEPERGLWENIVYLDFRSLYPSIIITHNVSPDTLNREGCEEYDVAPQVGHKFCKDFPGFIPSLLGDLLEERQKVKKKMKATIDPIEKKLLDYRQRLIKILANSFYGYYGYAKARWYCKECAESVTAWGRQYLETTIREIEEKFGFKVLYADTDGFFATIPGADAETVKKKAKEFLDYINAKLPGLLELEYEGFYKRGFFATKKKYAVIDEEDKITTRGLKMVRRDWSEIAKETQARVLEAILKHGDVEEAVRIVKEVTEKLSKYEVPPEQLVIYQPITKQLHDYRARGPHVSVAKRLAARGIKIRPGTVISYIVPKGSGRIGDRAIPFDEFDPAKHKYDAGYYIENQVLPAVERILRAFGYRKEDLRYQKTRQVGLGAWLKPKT
Format: biochemical
Settings: global fitting, k3 fitted; duplex P2T3, 50°C
Outline: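 Quench-flow at 50 °C: enzyme with P2T3 in 2× Thermopol mixed with nucleotide plus MgSO4 (1 mM extra Mg2+ final). Nucleotide 1.6–100 µM, 4–5 levels; ageing 5 ms–60 s. Quenched with 0.3 M EDTA; 18% denaturing PAGE; duplicates. Active enzyme level set by active-site titration (50 ms dTTP pulse, quadratic fit). Global Matlab least-squares fit; k3 refitted fixed at 0.01 or 0.02 s−1; SD from covariance matrix.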

- k2 = kpol: 0.62 ± 0.13 s⁻¹
- k3: 0.028 ± 0.002 s⁻¹
Compound: Cc1cn([C@@H]2CO[C@H](COP(=O)(O)OP(=O)(O)OP(=O)(O)O)[C@@H](O)C2)c(=O)[nH]c1=O [hTTP]
